Active and inactive are the calls of the source. No cut-off for these calls is given here.
Columns and labels:
[1] = tested on: A549; assay: Upregulation of GDF15 gene expression in human A549 cells at 2 uM after 48 hrs by microarray analysis relative to control; type: functional
Procedure, shortened: (§1)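 A549 cells plated at 2×10^5 cells/well, treated 48 h at 2 μM, with DMSO vehicle as control. Whole-genome transcriptional profiling followed the manufacturer's protocol. Total RNA integrity was checked by Bioanalyzer before arraying.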

[2] = tested on: A549; assay: Upregulation of SCARNA7 gene expression in human A549 cells at 2 uM after 48 hrs by microarray analysis relative to control; type: functional; procedure, shortened: as §1
[3] = tested on: A549; assay: Upregulation of WDR63 gene expression in human A549 cells at 2 uM after 48 hrs by microarray analysis relative to control; type: functional; procedure, shortened: as §1
[4] = tested on: A549; assay: Downregulation of SNORA9 gene expression in human A549 cells at 2 uM after 48 hrs by microarray analysis relative to control; type: functional; procedure, shortened: as §1
[5] = molecular target: Cellular tumor antigen p53 (Homo sapiens) (UniProt P04637); assay: Activation of p53 in human A549 cells assessed as upregulation of CYFIP2 gene expression at 2 uM after 48 hrs by microarray analysis relative to control; type: cell-based; procedure, shortened: as §1
[6] = molecular target: Cellular tumor antigen p53 (Homo sapiens) (UniProt P04637); assay: Activation of p53 in human A549 cells assessed as upregulation of DDB2 gene expression at 2 uM after 48 hrs by microarray analysis relative to control; type: cell-based; procedure, shortened: as §1
[7] = tested on: A549; assay: Upregulation of ANKRD1 gene expression in human A549 cells at 2 uM after 48 hrs by microarray analysis relative to control; type: functional; procedure, shortened: as §1
[8] = tested on: A549; assay: Downregulation of TAS2R30 gene expression in human A549 cells at 2 uM after 48 hrs by microarray analysis relative to control; type: functional; procedure, shortened: as §1
[9] = molecular target: Cellular tumor antigen p53 (Homo sapiens) (UniProt P04637); assay: Activation of p53 in human A549 cells assessed as downregulation of STC2 gene expression at 2 uM after 48 hrs by microarray analysis relative to control; type: cell-based; procedure, shortened: as §1
[10] = tested on: SW-620; assay: Antiproliferative activity against human SW620 cells harboring p53 mutant assessed as cell viability at 10 uM after 96 hrs by WST8 assay relative to control; type: functional; settings: SW-620, 96 h, read-out: Activity
Procedure, shortened: (§2)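 Cells seeded at 5×10^3 per well and grown 24 h at 37°C, 5% CO2. A549 medium was DMEM with 10% FBS and 2 mM L-glutamine. SW620 medium had 10% FBS and 1% penicillin/streptomycin. Medium was then replaced with conjugate at 0.1, 1, 5 or 10 μM for 96 h. WST-8 reagent was added and absorbance read at 450 nm. Results are mean ± SD.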

[11] = tested on: A549; assay: Induction of apoptosis in human A549 cells at 2 uM after 48 hrs by Annexin V-FITC/ethidium homodimer-3/Hoechst 33342 staining based fluorescence microscopic method; type: functional, cell-based
Procedure, shortened: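 A549 cells seeded in chamber slides at 2×10^4 cells/well and exposed to 2 μM for 48 h; vehicle control 0.1% DMSO. Cells were washed in binding buffer and stained with FITC-annexin V (apoptotic), ethidium homodimer III (necrotic) and Hoechst 33342 (all nuclei), then imaged by confocal fluorescence microscopy.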

[12] = molecular target: Cellular tumor antigen p53 (Homo sapiens) (UniProt P04637); assay: Activation of p53 in human A549 cells assessed as upregulation of FAS gene expression at 2 uM after 48 hrs by microarray analysis relative to control; type: cell-based; procedure, shortened: as §1
[13] = tested on: dsDNA; assay: Binding affinity to 5'-ACTTATCCACTATAGA-3'/3'-TGAATAGGTGATATCT-5' dsDNA (unknown origin) assessed as change in melting temperature at 2.5 uM by spectrophotometric method; type: nucleic-acid assay
[14] = tested on: A549; assay: Upregulation of NEFL gene expression in human A549 cells at 2 uM after 48 hrs by microarray analysis relative to control; type: functional; procedure, shortened: as §1
[15] = molecular target: Cellular tumor antigen p53 (Homo sapiens) (UniProt P04637); assay: Activation of p53 in human A549 cells assessed as upregulation of MDM2 gene expression at 2 uM after 48 hrs by microarray analysis relative to control; type: cell-based; procedure, shortened: as §1
[16] = tested on: A549; assay: Upregulation of UIMC1 gene expression in human A549 cells at 2 uM after 48 hrs by microarray analysis relative to control; type: functional; procedure, shortened: as §1
[17] = tested on: A549; assay: Downregulation of ULBP1 gene expression in human A549 cells at 2 uM after 48 hrs by microarray analysis relative to control; type: functional; procedure, shortened: as §1
[18] = tested on: A549; assay: Upregulation of SULF2 gene expression in human A549 cells at 2 uM after 48 hrs by microarray analysis relative to control; type: functional; procedure, shortened: as §1
[19] = molecular target: Cellular tumor antigen p53 (Homo sapiens) (UniProt P04637); assay: Activation of p53 in human A549 cells assessed as upregulation of SESN1 gene expression at 2 uM after 48 hrs by microarray analysis relative to control; type: cell-based; procedure, shortened: as §1
[20] = tested on: A549; assay: Upregulation of GAS6-AS1 gene expression in human A549 cells at 2 uM after 48 hrs by microarray analysis relative to control; type: functional; procedure, shortened: as §1
[21] = tested on: A549; assay: Upregulation of MIR4713 gene expression in human A549 cells at 2 uM after 48 hrs by microarray analysis relative to control; type: functional; procedure, shortened: as §1
[22] = molecular target: Cellular tumor antigen p53 (Homo sapiens) (UniProt P04637); assay: Activation of p53 in human A549 cells assessed as downregulation of CARS gene expression at 2 uM after 48 hrs by microarray analysis relative to control; type: cell-based; procedure, shortened: as §1
[23] = tested on: A549; assay: Upregulation of MIR3189 gene expression in human A549 cells at 2 uM after 48 hrs by microarray analysis relative to control; type: functional; procedure, shortened: as §1
[24] = tested on: A549; assay: Upregulation of CDKN1A gene expression in human A549 cells at 2 uM after 48 hrs by microarray analysis relative to control; type: functional; procedure, shortened: as §1
[25] = molecular target: Cellular tumor antigen p53 (Homo sapiens) (UniProt P04637); assay: Activation of p53 in human A549 cells assessed as upregulation of SPATA18 gene expression at 2 uM after 48 hrs by microarray analysis relative to control; type: cell-based; procedure, shortened: as §1
[26] = tested on: dsDNA; assay: Binding affinity to 5'-ACTTATTCCATATAGA-3'/3'-TGAATAAGGTATATCT-5' dsDNA (unknown origin) assessed as change in melting temperature at 2.5 uM by spectrophotometric method; type: nucleic-acid assay
[27] = molecular target: Cellular tumor antigen p53 (Homo sapiens) (UniProt P04637); assay: Activation of p53 in human A549 cells assessed as upregulation of BTG2 gene expression at 2 uM after 48 hrs by microarray analysis relative to control; type: cell-based; procedure, shortened: as §1
[28] = molecular target: Cellular tumor antigen p53 (Homo sapiens) (UniProt P04637); assay: Activation of p53 in human A549 cells assessed as upregulation of FDXR gene expression at 2 uM after 48 hrs by microarray analysis relative to control; type: cell-based; procedure, shortened: as §1
[29] = molecular target: Cellular tumor antigen p53 (Homo sapiens) (UniProt P04637); assay: Activation of p53 in human A549 cells assessed as upregulation of TP53INP1 gene expression at 2 uM after 48 hrs by microarray analysis relative to control; type: cell-based; procedure, shortened: as §1
[30] = tested on: MV4-11; assay: Antiproliferative activity against human MV4-11 cells harboring wild type p53 after 96 hrs by WST8 assay; type: functional, cell-based; settings: MV4-11, 96 h
[31] = tested on: A549; assay: Downregulation of GUSBP3 gene expression in human A549 cells at 2 uM after 48 hrs by microarray analysis relative to control; type: functional; procedure, shortened: as §1
[32] = molecular target: Histone acetyltransferase p300 (Homo sapiens, UniProt Q09472); assay: Inhibition of p300 (unknown origin) using H3 peptide and acetyl-coA as substrate by fluorometric assay
Procedure, shortened: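 Fluorometric HAT kit assay with recombinant p300 core domain as enzyme and acetyl-CoA plus H3 histone peptide as substrates. Effectors were tested at 1 and 5 μM. HeLa nuclear extract served as positive control, and 0.5% DMSO was set as 100% activity.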

[33] = molecular target: Cellular tumor antigen p53 (Homo sapiens) (UniProt P04637); assay: Activation of p53 in human A549 cells assessed as upregulation of EDA2R gene expression at 2 uM after 48 hrs by microarray analysis relative to control; type: cell-based; procedure, shortened: as §1
[34] = tested on: A549; assay: Upregulation of MIR3685 gene expression in human A549 cells at 2 uM after 48 hrs by microarray analysis relative to control; type: functional; procedure, shortened: as §1
[35] = tested on: A549; assay: Downregulation of ALDH1L2 gene expression in human A549 cells at 2 uM after 48 hrs by microarray analysis relative to control; type: functional; procedure, shortened: as §1
[36] = tested on: A549; assay: Upregulation of ABCA12 gene expression in human A549 cells at 2 uM after 48 hrs by microarray analysis relative to control; type: functional; procedure, shortened: as §1
[37] = tested on: A549; assay: Antiproliferative activity against human A549 cells after 96 hrs by WST8 assay; type: functional, cell-based; procedure, shortened: as §2
[38] = tested on: A549; assay: Downregulation of ASNS gene expression in human A549 cells at 2 uM after 48 hrs by microarray analysis relative to control; type: functional; procedure, shortened: as §1
[39] = tested on: MDA-MB-231; assay: Antiproliferative activity against human MDA-MB-231 cells harboring p53 mutant assessed as cell viability at 10 uM after 96 hrs by WST8 assay relative to control; type: functional; settings: MDA-MB-231, 96 h, read-out: Activity
[40] = molecular target: Cellular tumor antigen p53 (Homo sapiens) (UniProt P04637); assay: Activation of p53 in human A549 cells assessed as upregulation of CD70 gene expression at 2 uM after 48 hrs by microarray analysis relative to control; type: cell-based; procedure, shortened: as §1
[41] = tested on: A549; assay: Upregulation of POLH gene expression in human A549 cells at 2 uM after 48 hrs by microarray analysis relative to control; type: functional; procedure, shortened: as §1
[42] = molecular target: Cellular tumor antigen p53 (Homo sapiens) (UniProt P04637); assay: Activation of p53 in human A549 cells assessed as downregulation of CHAC1 gene expression at 2 uM after 48 hrs by microarray analysis relative to control; type: cell-based; procedure, shortened: as §1

Sequence of Cellular tumor antigen p53 (Homo sapiens) (P04637 whole entry, looked up): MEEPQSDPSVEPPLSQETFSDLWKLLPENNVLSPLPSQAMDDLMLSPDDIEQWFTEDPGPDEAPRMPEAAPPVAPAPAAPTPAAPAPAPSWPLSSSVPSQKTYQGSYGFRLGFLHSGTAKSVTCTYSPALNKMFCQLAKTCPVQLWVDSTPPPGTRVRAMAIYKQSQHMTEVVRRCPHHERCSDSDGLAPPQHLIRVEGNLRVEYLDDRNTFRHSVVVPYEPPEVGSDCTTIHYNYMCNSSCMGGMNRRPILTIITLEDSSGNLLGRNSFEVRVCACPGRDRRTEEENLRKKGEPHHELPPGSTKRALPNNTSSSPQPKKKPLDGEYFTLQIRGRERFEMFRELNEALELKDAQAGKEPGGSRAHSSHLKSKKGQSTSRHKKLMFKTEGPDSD
Sequence of Histone acetyltransferase p300 (Q09472 whole entry, the tested form may be a part): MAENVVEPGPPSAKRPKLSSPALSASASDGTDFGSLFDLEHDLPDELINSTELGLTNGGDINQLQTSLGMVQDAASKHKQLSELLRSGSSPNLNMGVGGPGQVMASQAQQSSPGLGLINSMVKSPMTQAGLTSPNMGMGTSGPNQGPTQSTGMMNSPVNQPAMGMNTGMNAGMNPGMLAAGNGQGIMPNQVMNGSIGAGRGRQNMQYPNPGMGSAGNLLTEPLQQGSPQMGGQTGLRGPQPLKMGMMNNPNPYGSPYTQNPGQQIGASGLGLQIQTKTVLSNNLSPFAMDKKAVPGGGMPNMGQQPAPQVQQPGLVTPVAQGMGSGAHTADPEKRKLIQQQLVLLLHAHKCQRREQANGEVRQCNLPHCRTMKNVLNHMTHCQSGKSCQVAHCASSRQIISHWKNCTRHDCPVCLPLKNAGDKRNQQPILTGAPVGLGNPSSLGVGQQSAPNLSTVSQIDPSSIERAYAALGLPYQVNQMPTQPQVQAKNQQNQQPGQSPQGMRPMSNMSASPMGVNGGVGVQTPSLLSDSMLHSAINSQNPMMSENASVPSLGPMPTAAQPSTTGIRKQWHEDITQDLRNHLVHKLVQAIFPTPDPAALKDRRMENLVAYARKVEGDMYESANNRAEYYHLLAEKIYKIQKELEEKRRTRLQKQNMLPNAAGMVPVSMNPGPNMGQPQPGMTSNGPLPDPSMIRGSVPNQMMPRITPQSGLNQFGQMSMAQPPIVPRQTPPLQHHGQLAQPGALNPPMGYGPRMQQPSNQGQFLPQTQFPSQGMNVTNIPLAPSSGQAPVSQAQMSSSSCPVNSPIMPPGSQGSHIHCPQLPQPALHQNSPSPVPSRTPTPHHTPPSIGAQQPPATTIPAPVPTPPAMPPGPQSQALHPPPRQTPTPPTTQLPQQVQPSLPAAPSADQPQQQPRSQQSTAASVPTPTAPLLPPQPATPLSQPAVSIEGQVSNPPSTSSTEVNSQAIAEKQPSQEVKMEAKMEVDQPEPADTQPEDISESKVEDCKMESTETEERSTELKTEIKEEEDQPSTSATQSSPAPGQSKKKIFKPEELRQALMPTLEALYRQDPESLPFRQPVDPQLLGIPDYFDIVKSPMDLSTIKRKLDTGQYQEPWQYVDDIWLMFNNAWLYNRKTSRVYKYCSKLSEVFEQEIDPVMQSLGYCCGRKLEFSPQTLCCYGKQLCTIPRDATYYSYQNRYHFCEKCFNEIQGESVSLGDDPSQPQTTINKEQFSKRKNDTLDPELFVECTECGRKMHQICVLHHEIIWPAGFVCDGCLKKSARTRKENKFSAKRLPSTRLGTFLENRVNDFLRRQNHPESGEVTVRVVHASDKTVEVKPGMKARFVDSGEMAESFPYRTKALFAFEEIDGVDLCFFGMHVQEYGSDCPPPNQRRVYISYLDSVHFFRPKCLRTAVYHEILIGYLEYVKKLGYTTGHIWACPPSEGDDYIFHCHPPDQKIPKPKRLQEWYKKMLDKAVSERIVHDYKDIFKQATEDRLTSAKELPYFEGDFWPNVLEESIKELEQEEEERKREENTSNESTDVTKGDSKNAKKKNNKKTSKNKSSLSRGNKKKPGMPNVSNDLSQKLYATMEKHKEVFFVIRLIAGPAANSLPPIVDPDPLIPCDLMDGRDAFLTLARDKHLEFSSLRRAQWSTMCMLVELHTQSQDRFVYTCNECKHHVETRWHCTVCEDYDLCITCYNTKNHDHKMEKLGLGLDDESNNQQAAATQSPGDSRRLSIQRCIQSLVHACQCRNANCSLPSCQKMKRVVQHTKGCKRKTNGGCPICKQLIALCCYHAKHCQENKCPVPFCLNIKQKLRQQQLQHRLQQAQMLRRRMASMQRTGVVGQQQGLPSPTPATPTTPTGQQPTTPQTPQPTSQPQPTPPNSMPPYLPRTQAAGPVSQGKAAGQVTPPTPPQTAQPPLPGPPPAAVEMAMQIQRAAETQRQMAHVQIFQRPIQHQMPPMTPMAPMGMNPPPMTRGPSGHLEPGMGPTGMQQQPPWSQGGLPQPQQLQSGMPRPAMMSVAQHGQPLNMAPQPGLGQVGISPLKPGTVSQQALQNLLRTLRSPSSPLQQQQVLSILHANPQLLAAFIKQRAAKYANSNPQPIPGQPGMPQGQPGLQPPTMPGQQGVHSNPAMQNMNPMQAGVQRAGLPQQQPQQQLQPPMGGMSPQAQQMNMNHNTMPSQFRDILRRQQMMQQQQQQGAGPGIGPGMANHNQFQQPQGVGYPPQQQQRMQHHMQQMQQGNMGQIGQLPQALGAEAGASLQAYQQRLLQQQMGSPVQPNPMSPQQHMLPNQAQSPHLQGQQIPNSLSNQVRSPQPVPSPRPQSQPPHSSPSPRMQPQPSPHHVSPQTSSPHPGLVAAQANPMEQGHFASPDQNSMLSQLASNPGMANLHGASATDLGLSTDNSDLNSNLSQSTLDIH

SMILES: CC1=NN(c2ccc(C(=O)NCCOCCOCC(=O)NCCC(=O)Nc3cc(C(=O)Nc4cn(C)c(C(=O)Nc5cn(C)c(C(=O)Nc6cc(C(=O)NCCCC(=O)Nc7cc(C(=O)Nc8cc(C(=O)Nc9cc(C(=O)Nc%10cc(C(=O)NCCCN(C)C)n(C)c%10)n(C)c9)n(C)c8)n(C)c7)n(C)c6)n5)n4)n(C)c3)cc2)C(=O)/C1=C/c1ccc(-c2cc(C)c(C)cc2[N+](=O)[O-])o1
- fold change (FC) [1]: 1.81
- fold change (FC) [2]: 1.89
- fold change (FC) [3]: 2.03
- fold change (FC) [4]: 1.81
- fold change (FC) [5]: 1.88
- fold change (FC) [6]: 1.8
- fold change (FC) [7]: 1.81
- fold change (FC) [8]: 2.01
- fold change (FC) [9]: 2.34
- viability at 10 µM [10]: 78.4%
- Activity [11]: Active
- fold change (FC) [12]: 1.83
- ΔTm [13]: 11.5 °C
- fold change (FC) [14]: 1.8
- fold change (FC) [15]: 1.97
- fold change (FC) [16]: 1.94
- fold change (FC) [17]: 2.34
- fold change (FC) [18]: 2.13
- fold change (FC) [19]: 1.91
- fold change (FC) [20]: 1.81
- fold change (FC) [21]: 1.94
- fold change (FC) [22]: 1.9
- fold change (FC) [23]: 2.32
- fold change (FC) [24]: 2.28
- fold change (FC) [25]: 2.98
- ΔTm [26]: 18.1 °C
- fold change (FC) [27]: 2.35
- fold change (FC) [28]: 2
- fold change (FC) [29]: 1.85
- IC50 [30]: 2.6 µM
- fold change (FC) [31]: 2.63
- IC50 [32]: 3.9 to 4.2 µM
- fold change (FC) [33]: 2.53
- fold change (FC) [34]: 1.89
- fold change (FC) [35]: 1.86
- fold change (FC) [36]: 2.42
- Activity [37]: Dose-dependent effect
- IC50 ([37]; A549, 96 h): 1.8 µM
- fold change (FC) [38]: 2.01
- viability at 10 µM [39]: 69.3%
- fold change (FC) [40]: 1.83
- fold change (FC) [41]: 1.88
- fold change (FC) [42]: 3.64

Source: ChEMBL document CHEMBL4190249, “Antiproliferative and apoptotic activities of sequence-specific histone acetyltransferase inhibitors” (Eur J Med Chem, 2017)
